An excerpt weighted towards active compounds, which were near 4% of everything screened.
TAAR1 antag = human TAAR1 antagonists, primary screen, Fluo-8 calcium fluorescence, CHO RD-HGA16 cells; Trace amine-associated receptor 1 (Homo sapiens), Q96RJ0; inhibition, % at 3 µM; 1.5% of 360,000 active; antagonist;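 active = inhibition above a per-plate cutoff, the mean inhibition of test compounds on that plate plus 3 SD, cut at about 49% in these data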
Target sequence (Q96RJ0 whole entry, looked up): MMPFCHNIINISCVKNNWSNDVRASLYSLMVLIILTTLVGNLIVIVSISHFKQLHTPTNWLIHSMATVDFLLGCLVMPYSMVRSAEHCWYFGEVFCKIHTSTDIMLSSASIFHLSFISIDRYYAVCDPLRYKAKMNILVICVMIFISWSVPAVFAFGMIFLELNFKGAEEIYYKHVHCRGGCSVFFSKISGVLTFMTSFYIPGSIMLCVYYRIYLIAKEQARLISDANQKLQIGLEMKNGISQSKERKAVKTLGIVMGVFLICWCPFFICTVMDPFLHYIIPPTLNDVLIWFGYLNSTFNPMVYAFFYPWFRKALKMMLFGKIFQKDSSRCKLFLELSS
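Test system – hTAAR1-expressing CHO RD-HGA16 cells, Gα16-coupled · Also added – β-PEA at EC80 concentration, post-compound challenge · Compound – 3 µM, single point · Incubation – dye loading 75 min at 37 °C, then 30 min room temperature · Measured by – Fluo-8 intracellular calcium dye fluorescence, real-time kinetic reads · Benchmarks – vehicle and agonist controls · Replicates – singlicate, one well per test compound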
MPTP inh = mitochondrial permeability transition pore inhibitors, primary screen, biochemical, isolated mouse mitochondria, absorbance | Ca2+ swelling absorbance, 30 min | AID 602449, 2012 | inhibition, % at 10 µM | 1.4% of 360,000 active;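 active = inhibition of 50% or more, scaled per plate between neutral and stimulator controls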
TAAR1 agonist = human TAAR1 agonists, primary screen, Fluo-8 calcium fluorescence, CHO RD-HGA16 cells; activation, % at 3 µM; vehicle wells 0%, saturating PEA agonist 100%; 0.99% of 360,000 active; AID 624467, 2012;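 active = activation above the mean activation of all test compounds in the run plus 3 SD, cut at about 38% in these data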
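Test system: RD-HGA16 (CHO) cells co-expressing Gα16 and hTAAR1; dosing: one-point dosing at 3 µM (nominal); timing: 17-24 h seeding, 75 min 37 °C dye, 30 min RT; signal: kinetic Fluo-8 calcium fluorescence; read-out basis: % activation relative to PEA EC100 response; controls: DMSO and PEA EC100; replicates: n 1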
GPR7 antagonist = GPR7 receptor antagonists, primary screen, cell-based, fluorescence, single concentration. Neuropeptides B/W receptor type 1 (Homo sapiens), P48145. GPR7-expressing cells, fluorescence antagonist assay. inhibition, % at 4.4 µM. 1.1% of 290,000 active. AID 1861, 2009; in the data active = inhibition above about 16%, passing the limit was not always enough;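 note: cells stimulated with the agonist NPW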
Target sequence (P48145 whole entry, looked up): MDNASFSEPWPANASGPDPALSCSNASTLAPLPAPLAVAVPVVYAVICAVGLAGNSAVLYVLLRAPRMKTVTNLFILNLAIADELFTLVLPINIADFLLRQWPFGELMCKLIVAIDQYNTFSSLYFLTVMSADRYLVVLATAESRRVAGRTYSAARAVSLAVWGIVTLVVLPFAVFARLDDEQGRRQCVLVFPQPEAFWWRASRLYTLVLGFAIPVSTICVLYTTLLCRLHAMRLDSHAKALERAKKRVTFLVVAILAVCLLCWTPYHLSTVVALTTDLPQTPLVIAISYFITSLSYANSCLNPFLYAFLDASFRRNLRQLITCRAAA
DAGLB inh = DAGLB lipase inhibitors, primary screen, biochemical, fluorescence, HTS. HEK293T DAGLB membrane lysate, EnzChek fluorogenic substrate. inhibition, % at 5.17 µM. 0.059% of 340,000 active; in the data active = inhibition above about 34%
DAGLB confirm = DAGLB lipase inhibitors, retest, confirmation, biochemical, fluorescence, HEK293T membranes. shares compounds with DAGLB inh. HEK293T DAGLB membrane lysate, EnzChek fluorogenic substrate. inhibition, % at 5.17 µM. 73% of 190 active. AID 504445, 2011;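 active = mean inhibition over triplicate wells above a set limit taken from the primary lipase screen, cut at about 34% in these data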
Numbers stand for hits; - = inactive; . = no result given.

SMILES	TAAR1 antag	MPTP inh	TAAR1 agonist	GPR7 antagonist	DAGLB inh	DAGLB confirm
Nc1ccc2ccccc2c1N=Nc1ccccc1	-	-	-	.	36	43
C[C@@H]1CN([C@H](C)CO)C(=O)c2cc(Br)cnc2O[C@H]1CN(C)C(=O)c1ccc(F)cc1	-	.	-	.	.	.
COc1ccc(NC(=O)c2cn(-c3ccccc3)nc2-c2ccncc2)cc1	-	-	-	-	-	.
O=C1N[C@H](Cc2ccccc2)COC(=O)[C@@H](Cc2ccc(F)cc2)CC/C=C/C[C@H]1CC(=O)N(CCO)Cc1ccccc1	-	-	-	.	-	.
O=C(Nc1cccc(C(F)(F)F)c1)c1cccc(NS(=O)(=O)c2ccc(O)c(C(=O)O)c2)c1	-	-	-	-	41	-
Cc1cc(S(=O)(=O)N2CCCCC2)c(C)s1	-	-	-	-	-	.
O=C(NN1C(=O)/C(=C/c2ccc(O)c([N+](=O)[O-])c2)SC1=S)c1ccccc1Cl	-	-	-	-	45	42
COc1cccc2sc(N(CCCN(C)C)C(=O)c3ccc(S(=O)(=O)N4CCc5ccccc5C4)cc3)nc12	-	-	-	-	-	.
Cc1ccc(S(=O)(=O)N2CCOCC2)cc1NC(=O)CSc1nnnn1C1CC1	-	-	-	.	-	.
CCOc1ccc2c(c1)-c1c(ssc1=S)C(C)(C)N2	.	-	.	-	39	35
O=C1CC(=C(c2ccccc2)c2ccccc2)C(=O)N1CCCCN1CCN(c2cccc(Cl)c2)CC1	-	-	-	-	45	53
CN(CC(=O)Nc1ccccc1Cl)C(=O)Cn1cnc2ccc(Cl)cc2c1=O	-	-	-	.	-	.
O=C(OCc1ccccc1)N1C=CCC[C@@H]1c1c(Cl)cccc1Br	-	-	-	.	.	.
Cc1cc(C)c(S(=O)(=O)/N=C2\C=C(Nc3ccc(C(=O)O)cc3)C(=O)c3ccccc32)c(C)c1	-	-	-	-	36	39
CCCn1c(=N)n(CC(O)COc2cccc(C)c2)c2ccccc21 (stereo unspecified)	-	-	-	-	-	.
Cc1c(Cl)c([N+](=O)[O-])nn1CC(=O)N1CCc2ccccc2C1	-	-	-	-	-	.
CCOc1nc2c(c(=O)n(C)c(=O)n2C)n1Cc1ccccc1Cl	-	-	-	-	-	.
Oc1ccc(N=Nc2nc(-c3ccccc3)c(-c3ccccc3)[nH]2)cc1	-	-	-	-	38	-
CCN1C(c2ccccc2)=C(c2ccccc2)S/C1=C/C=C1\SC(=S)N(C)C1=O	-	-	-	-	39	-
Nc1ccc(N=Nc2ccccc2)c2cccnc12	-	-	-	-	37	42
COc1ccc(C=NNc2ccc(S(=O)(=O)Nc3ccccc3C(=O)O)cc2[N+](=O)[O-])c(OC)c1	.	-	.	.	43	43
CC(C)(C)c1ccc(C(=O)NCCN2CCOCC2)cc1	-	-	-	.	-	.
c1ccc(N=NC2=NN(c3ccccc3)CS2)cc1	-	-	-	.	41	55
Cc1cc(-c2ccc(C)c(S(=O)(=O)N3CCN(c4ccc([N+](=O)[O-])cc4)CC3)c2)on1	-	-	-	-	-	.
C=CCC[C@@H](Cc1ccc(F)cc1)C(=O)OC[C@@H]1CCCN1C(=O)[C@H](CC=C)CC(=O)N[C@H](CO)Cc1ccccc1	-	-	-	.	-	.
SMILES	TAAR1 antag	MPTP inh	TAAR1 agonist	GPR7 antagonist	DAGLB inh	DAGLB confirm
COc1cc([N+](=O)[O-])cc(/C=C2/SC(=S)N(Cc3ccccc3)C2=O)c1O	-	-	-	-	40	48
CN(C)C1CN(Cc2cn(Cc3ccc(C(F)(F)F)cc3)nn2)S(=O)(=O)C1 (stereo unspecified)	-	-	-	.	.	.
Cc1ccc(/C=N/NC(=O)c2ccccc2OCc2ccc(F)cc2)o1	-	-	-	-	-	.
CC1(C(=O)NC2CCCCC2)CCC(=O)N1CCOc1ccccc1 (stereo unspecified)	-	-	-	.	.	.
O=C1c2ccccc2C(=O)c2c1cccc2N1CCCC1	-	-	-	-	36	39
O=S(=O)(O)c1cccc(N=Nc2c(O)ccc3ccccc23)c1	-	-	-	-	37	37
CN(c1ccccc1)c1ccc(/C=C(/CCC(=O)O)c2nc3ccccc3s2)cc1[N+](=O)[O-]	-	-	-	.	35	50
CC(=O)C1=C(O)C(=O)N(c2cc(C(C)(C)C)on2)C1c1ccc(Br)cc1 (stereo unspecified)	-	-	-	-	46	42
Cc1ccc(C2CC(c3ccco3)n3ncnc3N2)cc1 (stereo unspecified)	-	-	-	-	-	.
Nc1nc2c(s1)CCc1ccccc1-2	-	-	-	-	-	.
CCCC/C(O)=C1\C(=O)CC(C)(C)CC1=Nc1ccccc1OC	-	-	-	-	-	.
O=C1NC[C@@H](CCCCN2C[C@H](Cc3ccccc3)N(CC3CCCCC3)C(=O)C2=O)N(CCc2ccccc2)C1=O	-	-	-	.	.	.
O=C(NC(C(=O)N/N=C/c1c2ccccc2cc2ccccc12)c1n[nH]c(=O)c2ccccc12)c1ccccc1 (stereo unspecified)	-	-	-	-	40	38
Cc1cc(=O)[nH]c(SCC(=O)NNC(=O)Cc2ccccc2)n1	-	-	-	-	-	.
Cc1ccc(Nc2nnc(SCc3nc4ccccc4c(=O)[nH]3)s2)cc1	-	-	-	-	60	50
O=C1CC(c2ccccc2)=C(c2ccccc2)C1	-	-	-	.	71	-
CC(=O)c1c(C)oc2ccc(NS(=O)(=O)c3ccc(O)c(C(=O)O)c3)cc12	-	-	-	-	57	53
O=C1NC(=Nc2ccccc2Cl)S/C1=C\c1cccc([N+](=O)[O-])c1O	-	-	-	-	36	-
O=C(NC(=S)Nc1cccc(O)c1)C12CC3CC(CC(C3)C1)C2	-	-	-	.	-	.
C=CCn1c(SCC(=O)Nc2cccc(C(=O)OC)c2)nnc1C(C)NC(=O)c1cccs1 (stereo unspecified)	-	-	-	-	-	.
Nc1cc2c(cc1[N+](=O)[O-])-c1ccccc1C2=NO	-	-	-	.	35	-
O=[N+]([O-])c1cc([N+](=O)[O-])c2oc(-c3ccccc3)c(Br)c2c1O	.	-	.	-	37	37
Cc1ccc(C(=O)Nc2ccc(C(=O)/C=C/c3cccs3)cc2)cc1	-	-	-	-	-	.
O=C(CSCc1ccccc1)NCCc1ccc(F)cc1	-	-	-	-	-	.
CCc1ccc(S(=O)(=O)/N=C2\C=C(Nc3ccc(O)cc3)C(=O)c3ccccc32)cc1	.	-	.	-	40	51
CCc1ccc(S(=O)(=O)/N=C2\C=C(Nc3cccc(C(=O)O)c3)C(=O)c3ccccc32)cc1	-	-	-	-	47	-

Screening results deposited in PubChem by several laboratories.
